# Test results reported in ChEMBL document CHEMBL1629539, “Configuration of the 5'-methyl group modulates the biophysical and biological properties of locked nucleic acid (LNA) oligonucleotides” (J Med Chem, 2010).
# Active and inactive are the calls of the source. The calls are words filed in the database; no cut-off is given here.
# How the values were obtained:
# Mus musculus [1] = assay: Toxicity in BALB/c mouse assessed as increase in spleen weight at 4.5 mg/kg, ip administered twice weekly for 3 weeks measured after 72 hrs post last dose; type: organism-based; set-up: dose 4.5 mg/kg, route intraperitoneal; conditions: in vivo
# How it was run: (§1)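 Balb-c mice (n = 4/group) dosed ip twice a week for 3 weeks at 0.5, 1.5, 4.5 and 15 mg/kg of PTEN-targeting 14-mer phosphorothioate gapmer. Sacrifice 72 h after last dose. Liver PTEN mRNA by quantitative RT-PCR as % versus saline, with ED50 derived from dose-response. Plasma ALT (IU/L) recorded. Spleen weight given as fold increase over saline group.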
# Mus musculus [2] = assay: Reduction in PTEN mRNA expression in ip dosed BALB/c mouse liver administered twice weekly for 3 weeks measured after 72 hrs post last dose; type: functional; how it was run: as §1
# Mus musculus [3] = assay: Toxicity in BALB/c mouse assessed as increase in spleen weight at 1.5 mg/kg, ip administered twice weekly for 3 weeks measured after 72 hrs post last dose; type: organism-based; set-up: dose 1.5 mg/kg, route intraperitoneal; conditions: in vivo; how it was run: as §1
# Mus musculus [4] = assay: Hepatoprotective activity in BALB/c mouse assessed as at 23 mg/kg, ip assessed as reduction of plasma alanine amino transferase levels after 72 hrs post dose; type: functional, organism-based; set-up: dose 23 mg/kg
# How it was run: (§2)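 Balb-c mice, 4 per group, one ip dose at 23 or 46 mg/kg of 14-mer fully phosphorothioate gapmer ASO targeting PTEN. Sacrifice 72 h after dosing. Liver PTEN mRNA quantified by quantitative RT-PCR, expressed as % down-regulation versus saline-treated animals. Plasma ALT (IU/L) measured after sacrifice.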
# Mus musculus [5] = assay: Toxicity in BALB/c mouse assessed as increase in spleen weight at 15 mg/kg, ip administered twice weekly for 3 weeks measured after 72 hrs post last dose; type: organism-based; set-up: dose 15 mg/kg, route intraperitoneal; conditions: in vivo; how it was run: as §1
# Mus musculus [6] = assay: Hepatoprotective activity in BALB/c mouse assessed as at 46 mg/kg, ip assessed as reduction of plasma alanine amino transferase levels after 72 hrs post dose; type: functional, organism-based; set-up: dose 46 mg/kg; how it was run: as §2
smiles,measurement,setting,value
Cc1cn([C@@H]2O[C@@]3(COP(O)(=S)O[C@@H]4[C@H]5OC[C@]4(CO)O[C@H]5n4cc(C)c(=O)[nH]c4=O)CO[C@@H]2[C@@H]3OP(O)(=S)OC[C@@]23CO[C@@H]([C@H](n4cnc5c(N)ncnc54)O2)[C@@H]3OP(O)(=S)OC[C@@]23CO[C@@H]([C@H](n4cc(C)c(=O)[nH]c4=O)O2)[C@@H]3OP(O)(=S)OC[C@@]23CO[C@@H]([C@H](n4cnc5nc(N)[nH]c(=O)c54)O2)[C@@H]3OP(O)(=S)OC[C@@]23CO[C@@H]([C@H](n4cnc5nc(N)[nH]c(=O)c54)O2)[C@@H]3OP(O)(=S)OC[C@@]23CO[C@@H]([C@H](N4CCC(N)=NC4=O)O2)[C@@H]3OP(O)(=S)OC[C@@]23CO[C@@H]([C@H](n4cc(C)c(=O)[nH]c4=O)O2)[C@@H]3OP(O)(=S)OC[C@@]23CO[C@@H]([C@H](n4cnc5nc(N)[nH]c(=O)c54)O2)[C@@H]3OP(O)(=S)OC[C@@]23CO[C@@H]([C@H](n4ccc(N)nc4=O)O2)[C@@H]3OP(O)(=S)OC[C@@]23CO[C@@H]([C@H](n4cnc5c(N)ncnc54)O2)[C@@H]3OP(O)(=S)OC[C@@]23CO[C@@H]([C@H](n4cnc5nc(N)[nH]c(=O)c54)O2)[C@@H]3OP(O)(=S)OC[C@@]23CO[C@@H]([C@H](n4cc(C)c(N)nc4=O)O2)[C@@H]3OP(O)(=S)OC[C@@]23CO[C@@H]([C@H](n4ccc(=O)[nH]c4=O)O2)[C@@H]3O)c(=O)nc1N (some centres not stated),Activity,Mus musculus [1],Toxic
same,ED50,Mus musculus [2],3.1 mg/kg
same,inhibition,Mus musculus [2],Dose-dependent effect
same,Activity,Mus musculus [3],Toxic
same,Activity,Mus musculus [4],inactive
same,Activity,Mus musculus [5],Non-toxic
same,Activity,Mus musculus [6],inactive
